Experimental data reported in paper PMC4332869 (Cancer chemotherapy and pharmacology, 2010).
Read-outs that look alike come from different tables or passages of the source.

Tests used:
A375 cell line = test: Anti-proliferative response in cells grown in culture; format: cell-based, human; details: data not shown
[1] = Plasma pharmacokinetics in A375 tumor-bearing nude mice; format: in vivo, mouse; details: for AUC: AUC0–24 h
Summary of the method: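 Tumor-bearing nude mice got oral 5 or 10 mg/kg once, or 10 mg/kg daily for 7 days (tumors ≥600 mm3), as suspension in 1% Tween 80/PBS. Plasma came by cardiac exsanguination under isoflurane at 0.5–24 h (single) or 1–24 h after the last dose, n = 4. Acetonitrile/methanol extraction with analog internal standard. LC/MS/MS MRM, N-desmethyl m/z 445→287. Noncompartmental analysis; AUC by trapezoidal rule.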

[2] = tested on: A375 human melanoma xenograft tumors; test: Tumor apoptosis; format: in vivo, mouse; details: A375 xenograft tumor sections, versus vehicle
Summary of the method: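 A375 xenograft tumors from oral-dosed and vehicle nude mice were formalin-fixed and paraffin-embedded, then cut into 5 μm sections. Sections were stained by TUNEL (TMR red in situ cell death kit) for apoptosis and by H&E for necrotic area, then imaged by fluorescence microscopy.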

[3] = cited from earlier work; for AUC: AUC0–12 h
[4] = tested on: tumor ERK phosphorylation (MEK1/2 inhibition); test: Inhibition of tumor ERK phosphorylation by western blot; format: in vivo, mouse; details: A375 tumor
Summary of the method: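 Male athymic BALB/c nude mice carrying s.c. rear-flank A375 xenografts (5 million cells in 4:1 serum-free RPMI:Matrigel), tumors ≥400 mm3, got one oral gavage of 5 or 10 mg/kg in 1% Tween 80/PBS. Four mice were killed per time point (0.5–24 h). Frozen tumor was sonicated in Triton/Tris pH 7.5 lysis buffer, then SDS-PAGE with pERK/ERK immunoblot. % inhibition = 100×(1 − treated pERK/ERK ÷ vehicle pERK/ERK).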

patients = details: ref [1], cited from earlier work
[5] = Tissue and tumor distribution in A375 tumor-bearing nude mice; format: in vivo, mouse; details: for P:TAUC: plasma to tissue AUC ratio
[6] = metabolite in mouse plasma, AZD6244 5 mg/kg single oral dose
[7] = metabolite in mouse plasma, AZD6244 10 mg/kg once daily 7 days, steady state
[8] = metabolite in mouse plasma, AZD6244 10 mg/kg single oral dose
[9] = human plasma, 100 mg single dose, ref Adjei et al. [1]
[10] = mouse plasma, 5 mg/kg single oral dose
[11] = mouse plasma, 10 mg/kg oral once daily 7 days, steady state
[12] = mouse plasma, 10 mg/kg single oral dose
[13] = nude, mouse, plasma, po, 5 mg/kg
[14] = nude, mouse, plasma, po, 10 mg/kg

SMILES: O=C(NOCCO)c1cc2[nH]cnc2c(F)c1Nc1ccc(Br)cc1Cl [AZD6244-N-desmethyl]
- potency of cellular growth inhibition in vitro relative to parent (A375 cell line): approximately twice the potency of the parent
- AUC0–24 h [1, 6]: 3,597 ng/(mL h)
- Cmax [1, 6]: 505 ng/mL
- T1/2γ [1, 6]: 3.68 h
- Tmax [1, 6]: 1.0 h
- AUC0–24 h [1, 7]: 3,709 ng/(mL h)
- Cmax [1, 7]: 554 ng/mL
- T1/2γ [1, 7]: 2.37 h
- Tmax [1, 7]: 1.0 h
- AUC0–24 h [1, 8]: 4,993 ng/(mL h)
- Cmax [1, 8]: 865 ng/mL
- T1/2γ [1, 8]: 2.79 h
- Tmax [1, 8]: 2.0 h

SMILES: Cn1cnc2c(F)c(Nc3ccc(Br)cc3Cl)c(C(=O)NOCCO)cc21 [AZD6244]
- apoptotic cells as measured by TUNEL [2]: slight increase in apoptotic cells as measured by TUNEL, this increase was not statistically significant
- necrotic area [2]: no difference in necrotic area
- human AUC ([3]; clinical exposure compared with mouse 10 mg/kg once daily, ref [1]): 10,012 ng/(mL h)
- AUC [3, 9]: 3,124 ng/(mL h)
- Cmax [3, 9]: 807 ng/mL
- T1/2γ [3, 9]: 4.5 h
- AUC ([3]; human plasma, 100 mg steady state, ref Adjei et al. [1]): 5,006 ng/(mL h)
- AUC0–12 h ([3]; humans given 100 mg AZD6244 free-base suspension BID, ref [1]): 3,124 ng/(mL h)
- AUC0–12 h ([3]; humans given 200 mg AZD6244 free-base suspension BID, ref [1]): 5,234 ng/(mL h)
- peak inhibition of phosphorylated ERK ([4]; 5 mg/kg single dose): 72%
- peak inhibition of phosphorylated ERK ([4]; 10 mg/kg single dose): 80%
- patients with stable disease of five or more months (patients; 9 of 54 patients): 16%
- tolerability (patients; most common toxicity skin rash, diarrhea, nausea and fatigue): well tolerated
- T1/2γ [1, 10]: 2.81 h
- AUC [1, 10]: 11,910 ng/(mL h)
- T1/2γ [1, 11]: 2.29 h
- AUC [1, 11]: 17,525 ng/(mL h)
- T1/2γ [1, 12]: 2.62 h
- AUC [1, 12]: 18,976 ng/(mL h)
- CL/F [1, 13]: 6.67 mL/min/kg
- Cmax [1, 13]: 2970 ng/mL
- Tmax [1, 13]: 0.5 h
- Vd/F [1, 13]: 1.7 L/kg
- CL/F [1, 14]: 8.33 mL/min/kg
- Cmax [1, 14]: 3350 ng/mL
- Tmax [1, 14]: 2 h
- Vd/F [1, 14]: 2 L/kg
- AUC0–12 h ([5]; gut, 5 mg/kg, single dose): 5,008 ng/(g h)
- AUC0–12 h ([5]; gut, 10 mg/kg, single dose): 6,845 ng/(g h)
- AUC0–12 h ([5]; gut, 10 mg/kg, steady state): 2,278 ng/(g h)
- AUC0–12 h ([5]; liver, 5 mg/kg, single dose): 4,356 ng/(g h)
- Cmin ([5]; liver, 5 mg/kg, single dose): 299 ng/g
- AUC0–12 h ([5]; liver, 10 mg/kg, single dose): 8,028 ng/(g h)
- Cmin ([5]; liver, 10 mg/kg, single dose): 110 ng/g
- AUC0–12 h ([5]; liver, 10 mg/kg, steady state): 6,781 ng/(g h)
- Cmin ([5]; liver, 10 mg/kg, steady state): 100 ng/g
- ratio of free drug in plasma to free drug in tissue (fB/fT) ([5]; mouse, single oral dose): 1.8
- AUC0–12 h ([5]; muscle, 10 mg/kg, single dose): 667 ng·h/g
- Cmin ([5]; muscle, 10 mg/kg, single dose): 896 ng/g
- Cmin ([5]; muscle, 10 mg/kg, steady state): 1,649 ng/g
- Cmax ([5]; nude, mouse, gut, po, 5 mg/kg, single dose): 1220 ng/g
- Cmax ([5]; nude, mouse, gut, po, 10 mg/kg, single dose): 1930 ng/g
- Cmax at 1 week ([5]; nude, mouse, gut, po, 10 mg/kg, steady state): 6780 ng/g
- half-life ([5]; nude, mouse, gut, po, 10 mg/kg, t1/2, gut, single dose): 1 h
- Tmax ([5]; nude, mouse, liver, lung, kidney, gut, muscle, skin, tumor, po, 10 mg/kg): 0.5 to 2 h
- Cmax ([5]; nude, mouse, lung, po, 5 mg/kg, single dose): 206 ng/g
- Cmax ([5]; nude, mouse, lung, po, 10 mg/kg, single dose): 327 ng/g
- half-life ([5]; nude, mouse, lung, po, 10 mg/kg, t1/2, lung, single dose): 1 h
- Cmax at 1 week ([5]; nude, mouse, muscle, po, 10 mg/kg, steady state): 2040 ng/g
- Cmax ([5]; nude, mouse, skin, po, 5 mg/kg, single dose): 136 ng/g
- Cmax ([5]; nude, mouse, skin, po, 10 mg/kg, single dose): 169 ng/g
- Cmax ([5]; nude, mouse, tumor, po, 5 mg/kg, single dose): 501 ng/g
- Cmax ([5]; nude, mouse, tumor, po, 10 mg/kg, single dose): 861 ng/g
- Cmax ([5]; nude, mouse, tumor, po, 10 mg/kg, steady state): 487 ng/g
- P:TAUC ([5]; gut, 5 mg/kg, single dose): 2.28
- P:TAUC ([5]; gut, 10 mg/kg, single dose): 2.66
- P:TAUC ([5]; gut, 10 mg/kg, steady state): 7.41
- P:TAUC ([5]; liver, 5 mg/kg, single dose): 2.62
- P:TAUC ([5]; liver, 10 mg/kg, single dose): 2.27
- P:TAUC ([5]; liver, 10 mg/kg, steady state): 2.49
- P:TAUC ([5]; lung, 5 mg/kg, single dose): 10.55
- P:TAUC ([5]; lung, 10 mg/kg, single dose): 7.45
- P:TAUC ([5]; muscle, 5 mg/kg, single dose): 14.06
- P:TAUC ([5]; muscle, 10 mg/kg, single dose): 27.33
- P:TAUC ([5]; muscle, 10 mg/kg, steady state): 18.16
- P:TAUC ([5]; skin, 5 mg/kg, single dose): 14.25
- P:TAUC ([5]; skin, 10 mg/kg, single dose): 16.56
- P:TAUC ([5]; tumor, 5 mg/kg, single dose): 3.17
- P:TAUC ([5]; tumor, 10 mg/kg, single dose): 3.82
- P:TAUC ([5]; tumor, 10 mg/kg, steady state): 4.45
- AUC0–12 h ([5]; skin, 5 mg/kg, single dose): 802 ng·h/g
- AUC0–12 h ([5]; tumor, 5 mg/kg, single dose): 3,601 ng/(g h)
- Cmin ([5]; tumor, 5 mg/kg, single dose): 44 ng/g
- AUC0–12 h ([5]; tumor, 10 mg/kg, single dose): 4,776 ng/(g h)
- Cmin ([5]; tumor, 10 mg/kg, single dose): 130 ng/g
- Cmin ([5]; tumor, 10 mg/kg, steady state): 52 ng/g
